Calls of active or inactive are those of the source. No cut-off for these calls is given here.
molecular target: Human immunodeficiency virus type 1 integrase (Human immunodeficiency virus 1) (UniProt Q7ZJM1); test: Inhibition of recombinant HIV1 integrase 3^-end processing and strand transfer activity at 300 uM to 300 nM after 1 hr by PAGE analysis
Outline: (§1)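 Recombinant HIV-1 integrase (100 nM) with 12.5 nM 21-mer double-stranded DNA substrate in 10 mM HEPES pH 7.2, 1 mM DTT, 7.5 mM MgCl₂, 1 hr at 37 °C. Compound was titrated from 300 nM upward; an EDTA (10 mM) lane and a no-drug lane were included. 3′-processed and strand-transfer products were resolved on denaturing 18% acrylamide/urea gels.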

Human immunodeficiency virus type 1 integrase (Human immunodeficiency virus 1), sequence (Q7ZJM1 as listed by the source): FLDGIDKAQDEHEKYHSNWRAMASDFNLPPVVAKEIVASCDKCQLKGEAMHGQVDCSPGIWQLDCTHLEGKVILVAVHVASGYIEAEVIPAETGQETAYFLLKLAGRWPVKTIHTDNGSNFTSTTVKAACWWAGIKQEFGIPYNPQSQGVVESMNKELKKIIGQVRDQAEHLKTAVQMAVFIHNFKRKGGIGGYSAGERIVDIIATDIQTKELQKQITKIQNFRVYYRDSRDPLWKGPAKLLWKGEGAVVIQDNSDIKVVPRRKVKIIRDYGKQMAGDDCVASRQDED

| Activity | SMILES |
| --- | --- |
| Active | Nc1ccn([C@H]2C[C@H](OP(=O)(O)OC[C@H]3O[C@@H](n4cnc5c(N)ncnc54)C[C@@H]3OP(=O)(O)O)[C@@H](COP(=O)(O)OCCCCCCNC(=O)c3ccc4c(c3)C(=O)c3cc(C(=O)NCCCCCCO)ccc3C4=O)O2)c(=O)n1 (stereo in doubt; 29) [listing 1 of 2 here] |
| Active | Nc1ccn([C@H]2C[C@H](OP(=O)(O)OC[C@H]3O[C@@H](n4cnc5c(N)ncnc54)C[C@@H]3OP(=O)(O)O)[C@@H](COP(=O)(O)OCCCCCCNCc3ccc4c5cccc6cccc(c7cccc3c74)c65)O2)c(=O)n1 |
| Active | COc1ccc2nc3cc(Cl)ccc3c(NCCCCCCOP(=O)(O)OC[C@H]3O[C@@H](n4ccc(N)nc4=O)C[C@@H]3OP(=O)(O)OC[C@H]3O[C@@H](n4cnc5c(N)ncnc54)C[C@@H]3OP(=O)(O)O)c2c1 |

molecular target: Human immunodeficiency virus type 1 integrase (Human immunodeficiency virus 1) (UniProt Q7ZJM1); test: Ratio of D-d-5^ CpA3^ IC50 to compound IC50 for recombinant HIV1 integrase 3^-end processing and strand transfer activity

| Ratio IC50 | SMILES |
| --- | --- |
| 3 | N=C(N)NCCCCNP(=O)(OC[C@H]1O[C@@H](n2ccc(N)nc2=O)C[C@@H]1O)OC[C@H]1O[C@@H](n2cnc3c(N)ncnc32)C[C@@H]1O (stereo not given in full) |
| 3 | NCCCCNP(=O)(OC[C@H]1O[C@@H](n2ccc(N)nc2=O)C[C@@H]1O)OC[C@H]1O[C@@H](n2cnc3c(N)ncnc32)C[C@@H]1O (stereo not given in full) |
| 3 | Nc1ccn([C@H]2C[C@H](OP(=O)(S)O[C@H]3C[C@H](n4cnc5c(N)ncnc54)O[C@@H]3CO)[C@@H](CO)O2)c(=O)n1 (stereo not given in full) |
| 3 | NCCCCNP(=O)(O[C@H]1C[C@H](n2ccc(N)nc2=O)O[C@@H]1CO)O[C@H]1C[C@H](n2cnc3c(N)ncnc32)O[C@@H]1CO (stereo not given in full) |
| 3 | N=C(N)NCCCCNP(=O)(O[C@H]1C[C@H](n2ccc(N)nc2=O)O[C@@H]1CO)O[C@H]1C[C@H](n2cnc3c(N)ncnc32)O[C@@H]1CO (stereo not given in full) |

molecular target: Human immunodeficiency virus type 1 integrase (Human immunodeficiency virus 1, UniProt Q7ZJM1); test: Inhibition of recombinant HIV1 integrase 3^-end processing and strand transfer activity after 1 hr; outline: as §1
Sequence (Q7ZJM1 whole entry): as the sequence (Q7ZJM1 as listed by the source) above

| IC50 | SMILES |
| --- | --- |
| ≥ 340 µM | Nc1ccn([C@H]2C[C@H](O)[C@@H](COP(=O)(S)OC[C@H]3O[C@@H](n4cnc5c(N)ncnc54)C[C@@H]3O)O2)c(=O)n1 (stereo not given in full) |
| > 340 µM | NCCCCCNc1ccn([C@H]2C[C@H](OP(=O)(O)OC[C@H]3O[C@@H](n4cnc5c(N)ncnc54)C[C@@H]3O)[C@@H](CO)O2)c(=O)n1 |
| 786 µM | NCCN(CCN)CCCSP(=O)(O)OC[C@H]1O[C@@H](n2ccc(N)nc2=O)C[C@@H]1OP(=O)(O)OC[C@H]1O[C@@H](n2cnc3c(N)ncnc32)C[C@@H]1OP(=O)(O)O |
| > 100 µM | COc1ccc2nc3cc(Cl)ccc3c(NCCC[N+](C)(C)CCCSP(=O)(O)OC[C@H]3O[C@@H](n4ccc(N)nc4=O)C[C@@H]3OP(=O)([O-])OC[C@H]3O[C@@H](n4cnc5c(N)ncnc54)C[C@@H]3OP(=O)(O)O)c2c1 |
| ≥ 340 µM | Nc1ccn([C@H]2C[C@H](OP(=O)(S)OC[C@H]3O[C@@H](n4cnc5c(N)ncnc54)C[C@@H]3O)[C@@H](CO)O2)c(=O)n1 (stereo not given in full) |
| > 340 µM | N=C(N)NCCCCCCNc1ccn([C@H]2C[C@H](OP(=O)(O)OC[C@H]3O[C@@H](n4cnc5c(N)ncnc54)C[C@@H]3O)[C@@H](CO)O2)c(=O)n1 |
| 13.9 µM | Nc1ccn([C@H]2C[C@H](OP(=O)(O)OC[C@H]3O[C@@H](n4cnc5c(N)ncnc54)C[C@@H]3OP(=O)(O)O)[C@@H](COP(=O)(O)SCCCCCC(=O)Nc3cccc4c3C(=O)c3ccccc3C4=O)O2)c(=O)n1 |
| 13.4 µM | Nc1ccn([C@H]2C[C@H](OP(=O)(O)OC[C@H]3O[C@@H](n4cnc5c(N)ncnc54)C[C@@H]3OP(=O)(O)O)[C@@H](COP(=O)(O)SCCCCCC(=O)Nc3ccc(N)c4c3C(=O)c3ccccc3C4=O)O2)c(=O)n1 |
| 30 µM | Nc1ccn([C@H]2C[C@H](OP(=O)(O)OC[C@H]3O[C@@H](n4cnc5c(N)ncnc54)C[C@@H]3OP(=O)(O)O)[C@@H](COP(=O)(O)O[C@H]3C[C@H](OCCCc4ccc5c6cccc7cccc(c8cccc4c85)c76)O[C@@H]3CO)O2)c(=O)n1 |
| > 340 µM | N=C(N)NCCCCNc1ccn([C@H]2C[C@H](OP(=O)(O)OC[C@H]3O[C@@H](n4cnc5c(N)ncnc54)C[C@@H]3O)[C@@H](CO)O2)c(=O)n1 |
| 100 µM | N=C(N)NCCCCNP(=O)(OC[C@H]1O[C@@H](n2ccc(N)nc2=O)C[C@@H]1O)OC[C@H]1O[C@@H](n2cnc3c(N)ncnc32)C[C@@H]1O (stereo not given in full) |
| ≥ 340 µM | N=C(N)NCCCCNP(=O)(OC[C@H]1O[C@@H](n2cnc3c(N)ncnc32)C[C@@H]1O)O[C@H]1C[C@H](n2ccc(N)nc2=O)O[C@@H]1CO (stereo not given in full) |
| > 100 µM | NCCCCCCNP(=O)(O)O[C@H]1C[C@H](n2cnc3c(N)ncnc32)O[C@@H]1COP(=O)(O)O[C@H]1C[C@H](n2ccc(N)nc2=O)O[C@@H]1COP(=O)(O)O |
| > 100 µM | Nc1ccn([C@H]2C[C@H](OP(=O)(O)OC[C@H]3O[C@@H](n4cnc5c(N)ncnc54)C[C@@H]3OP(=O)(O)NCCCO)[C@@H](COP(=O)(O)O)O2)c(=O)n1 |
| ≥ 340 µM | Nc1ccn([C@H]2C[C@H](O)[C@@H](COP(=O)(O)OC[C@H]3O[C@@H](n4cnc5c(N)ncnc54)C[C@@H]3O)O2)c(=O)n1 |
| > 1000 µM | NCCCCNc1ccn([C@H]2C[C@H](OP(=O)(O)OC[C@H]3O[C@@H](n4cnc5c(N)ncnc54)C[C@@H]3O)[C@@H](CO)O2)c(=O)n1 |
| 102 µM | NCCCCNP(=O)(OC[C@H]1O[C@@H](n2ccc(N)nc2=O)C[C@@H]1O)OC[C@H]1O[C@@H](n2cnc3c(N)ncnc32)C[C@@H]1O (stereo not given in full) |
| ≥ 340 µM | Nc1ccn([C@H]2C[C@H](OP(=O)(O)O[C@H]3C[C@H](n4cnc5c(N)ncnc54)O[C@@H]3CO)[C@@H](CO)O2)c(=O)n1 |
| 21 µM | Nc1ccn([C@H]2C[C@H](OP(=O)(O)OC[C@H]3O[C@@H](n4cnc5c(N)ncnc54)C[C@@H]3OP(=O)(O)O)[C@@H](COP(=O)(O)OCCCCCCNC(=O)c3ccc4c(c3)C(=O)c3cc(C(=O)NCCCCCCO)ccc3C4=O)O2)c(=O)n1 (stereo in doubt; 28) |

| IC50 | SMILES |
| --- | --- |
| > 100 µM | COc1ccc2nc3cc(Cl)ccc3c(NCCCCSP(=O)(O)O[C@H]3C[C@H](n4cnc5c(N)ncnc54)O[C@@H]3COP(=O)(O)O[C@H]3C[C@H](n4ccc(N)nc4=O)O[C@@H]3COP(=O)(O)O)c2c1 |
| ≥ 340 µM | NCCCCNP(=O)(OC[C@H]1O[C@@H](n2cnc3c(N)ncnc32)C[C@@H]1O)O[C@H]1C[C@H](n2ccc(N)nc2=O)O[C@@H]1CO (stereo not given in full) |
| > 100 µM | Nc1ccn([C@H]2C[C@H](OP(=O)(O)OC[C@H]3O[C@@H](n4cnc5c(N)ncnc54)C[C@@H]3OP(=O)(O)NCCCCCCCCCCCCO)[C@@H](COP(=O)(O)O)O2)c(=O)n1 |
| 110 µM | Nc1ccn([C@H]2C[C@H](OP(=O)(S)O[C@H]3C[C@H](n4cnc5c(N)ncnc54)O[C@@H]3CO)[C@@H](CO)O2)c(=O)n1 (stereo not given in full) |
| > 340 µM | NCCCCCCNc1ccn([C@H]2C[C@H](OP(=O)(O)OC[C@H]3O[C@@H](n4cnc5c(N)ncnc54)C[C@@H]3O)[C@@H](CO)O2)c(=O)n1 |
| > 1000 µM | NCCCNc1ccn([C@H]2C[C@H](OP(=O)(O)OC[C@H]3O[C@@H](n4cnc5c(N)ncnc54)C[C@@H]3O)[C@@H](CO)O2)c(=O)n1 |
| 1.8 µM | Nc1ccn([C@H]2C[C@H](OP(=O)(O)OC[C@H]3O[C@@H](n4cnc5c(N)ncnc54)C[C@@H]3OP(=O)(O)O)[C@@H](COP(=O)(O)OCCCCCCNCc3ccc4c5cccc6cccc(c7cccc3c74)c65)O2)c(=O)n1 |
| > 100 µM | COc1ccc2nc3cc(Cl)ccc3c(NCCC[N+](C)(C)CCCSP(=O)(O)O[C@H]3C[C@H](n4cnc5c(N)ncnc54)O[C@@H]3COP(=O)([O-])O[C@H]3C[C@H](n4ccc(N)nc4=O)O[C@@H]3COP(=O)(O)O)c2c1 |
| 340 µM | Nc1ccn([C@H]2C[C@H](OP(=O)(O)OC[C@H]3O[C@@H](n4cnc5c(N)ncnc54)C[C@@H]3O)[C@@H](CO)O2)c(=O)n1 |
| 13.2 µM | COc1ccc2nc3cc(Cl)ccc3c(NCCCCCCOP(=O)(O)OC[C@H]3O[C@@H](n4ccc(N)nc4=O)C[C@@H]3OP(=O)(O)OC[C@H]3O[C@@H](n4cnc5c(N)ncnc54)C[C@@H]3OP(=O)(O)O)c2c1 |
| 65.5 µM | Nc1ccn([C@H]2C[C@H](OP(=O)(O)OC[C@H]3O[C@@H](n4cnc5c(N)ncnc54)C[C@@H]3OP(=O)(O)O)[C@@H](COP(=O)(O)OCCCCCCNC(=O)c3ccc4c(c3)C(=O)c3cc(C(=O)NCCCCCCO)ccc3C4=O)O2)c(=O)n1 (stereo in doubt; 29) [listing 2 of 2 here] |
| > 100 µM | COc1ccc2nc3cc(Cl)ccc3c(NCCCCCCSP(=O)(O)O[C@H]3C[C@H](n4cnc5c(N)ncnc54)O[C@@H]3COP(=O)(O)O[C@H]3C[C@H](n4ccc(N)nc4=O)O[C@@H]3COP(=O)(O)O)c2c1 |
| ≥ 340 µM | Nc1ccn([C@@H]2C[C@@H](OP(=O)(O)OC[C@@H]3O[C@H](n4cnc5c(N)ncnc54)C[C@H]3O)[C@H](CO)O2)c(=O)n1 (single isomer, unassigned) |
| 100 µM | NCCCCNP(=O)(O[C@H]1C[C@H](n2ccc(N)nc2=O)O[C@@H]1CO)O[C@H]1C[C@H](n2cnc3c(N)ncnc32)O[C@@H]1CO (stereo not given in full) |
| 100 µM | N=C(N)NCCCCNP(=O)(O[C@H]1C[C@H](n2ccc(N)nc2=O)O[C@@H]1CO)O[C@H]1C[C@H](n2cnc3c(N)ncnc32)O[C@@H]1CO (stereo not given in full) |
| > 1000 µM | NCCNc1ccn([C@H]2C[C@H](OP(=O)(O)OC[C@H]3O[C@@H](n4cnc5c(N)ncnc54)C[C@@H]3O)[C@@H](CO)O2)c(=O)n1 |
| > 340 µM | N=C(N)NCCCCCNc1ccn([C@H]2C[C@H](OP(=O)(O)OC[C@H]3O[C@@H](n4cnc5c(N)ncnc54)C[C@@H]3O)[C@@H](CO)O2)c(=O)n1 |
| ≥ 340 µM | Nc1ccn([C@@H]2C[C@@H](O)[C@H](COP(=O)(O)O[C@@H]3C[C@@H](n4cnc5c(N)ncnc54)O[C@H]3CO)O2)c(=O)n1 |

— ChEMBL document CHEMBL1156247, “Synthesis and anti-HIV-1 integrase activity of modified dinucleotides” (Eur J Med Chem, 2009)
